Experimental data as given in ChEMBL document CHEMBL1146475, “Spasmolytic effects, mode of action, and structure-activity relationships of stilbenoids from Nidema boothii” (J Nat Prod, 2004).
Activity calls are given as the source filed them. The rule behind the calls is not given here.

Key:
Ileum [1] = experiment: Spasmolytic activity in guinea pig ileum assessed as inhibition of spontaneous contraction relative to papaverine; format: functional, Cavia porcellus
Ileum [2] = experiment: Spasmolytic activity in guinea pig ileum assessed as inhibition of spontaneous contraction; format: functional, tissue-based; settings: Cavia porcellus
Method in brief: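 Ileum from male guinea-pigs (600-800 g) in Krebs-Henseleit, pH 7.4, isometric tension recorded. After 30 min stabilization and 10 min control period, DMSO-dissolved compound added, one concentration per segment, and recorded 10 min. Inhibition from area under curve of frequency and amplitude. Mean ±SEM of six experiments; IC50 by nonlinear curve fitting.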

Calmodulin (Bos taurus) = Calmodulin (Bos taurus) (UniProt P62157); experiment: Binding affinity to bovine brain calmodulin by electrophoretic mobility assay in presence of calcium chloride
Method in brief: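 CaM pretreated 1.5 h at 30 °C with CaCl2, then test compound (0.33 µg in DMSO) applied; interaction judged from CaM band mobility on 15% polyacrylamide gel electrophoresis.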

[3] = Inhibition of bovine brain CaM-dependent PDE assessed as inorganic phosphate release in presence of bovine brain calmodulin; set-up: species or system Bos taurus
Method in brief: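 Bovine-brain CaM (0.2 µg) preincubated 3 min with 0.015 units CaM-deficient bovine-brain PDE in buffer with 0.3 units 5′-nucleotidase, 45 mM Tris-HCl, 5.6 mM Mg acetate, 45 mM imidazole, 2.5 mM CaCl2, pH 7.0; reaction started with 100 µL 10.8 mM cAMP, run 30 min. Phosphate measured by Sumner method at 660 nm. IC50 from concentration-inhibition curves, mean ±SEM of at least three experiments.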

Ileum [4] = experiment: Spasmolytic activity in guinea pig ileum assessed as inhibition of spontaneous contraction in presence of ODQ; format: functional, tissue-based; settings: Cavia porcellus
Method in brief: (§1)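 Guinea-pig ileum spontaneous-contraction assay (male, 600-800 g, Krebs-Henseleit pH 7.4, isometric tension, 10 min responses, AUC-based inhibition) run in the presence of L-NAME (500 µM) or ODQ (100 µM). Concentration-response curves as mean ±SEM of six data.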

Ileum [5] = experiment: Spasmolytic activity in guinea pig ileum assessed as inhibition of spontaneous contraction in presence of L-NAME; format: functional, tissue-based; settings: Cavia porcellus; method in brief: as §1

Row | Structure (SMILES) | IC50 (Ileum [2]) | Activity (Calmodulin (Bos taurus)) | IC50 [3] | Ratio IC50 (Ileum [1]) | Emax (Ileum [2]) | Activity (Ileum [4]) | Activity (Ileum [5])
1 | COc1cc(CCc2ccc(OC)c(OC)c2)cc(OC)c1 | 620 nM | Active |  | 6.82 | 84.9% |  | 
2 | COc1cc2ccc3c(OC)c(O)ccc3c2c(OC)c1O | 450 nM |  |  |  |  |  | 
3 | COc1cc(CCc2ccc(O)c(OC)c2)cc(OC)c1 | 1390 nM | Active |  | 3.05 | 76.4% |  | 
4 | COc1ccc(Cc2nccc3cc(OC)c(OC)cc23)cc1OC [PAPAVERINE] | 4230 nM |  |  |  | 91.8% |  | 
5 | Oc1ccc(CCc2cc(O)cc(O)c2)cc1 [DIHYDRORESVERATROL] | 1750 nM | Active |  | 2.42 | 64.1% |  | 
6 | COc1ccc(CCc2ccccc2)cc1O | 1290 nM | Active | 21200 nM | 3.28 | 82.2% |  | 
7 | Oc1cccc(CCc2cc(O)cc(O)c2)c1 | 2360 nM | Active |  | 1.78 | 78.5% |  | 
8 | COc1cc(O)cc(CCc2cccc(O)c2)c1 [BATATASIN III] | 240 nM | Active | 13300 nM | 17.62 | 67.5% | inactive | inactive
9 | COc1ccc(CCc2cc(O)cc(O)c2)cc1O | 700 nM | Active |  | 5.99 | 51.8% |  | 
10 | COc1cc(CCc2cc(OC)c(O)c(OC)c2)ccc1O [MOSCATILIN] | 560 nM |  |  | 7.65 | 73.6% |  | 

Second part, led by results:

Row | IC50 (Ileum [2]) | Activity (Calmodulin (Bos taurus)) | IC50 [3] | Structure (SMILES) | Ratio IC50 (Ileum [1]) | Emax (Ileum [2]) | Activity (Ileum [4]) | Activity (Ileum [5])
11 | 960 nM | Active |  | COc1cccc(CCc2cc(OC)cc(OC)c2)c1 | 4.41 | 75.6% |  | 
12 | 140 nM | Active | 10100 nM | COc1cc(O)cc(CCc2ccc(O)cc2)c1 | 30.85 | 85% |  | 
13 | 580 nM | Active |  | COc1cc(O)cc(CCc2ccc(OC)c(OC)c2)c1 | 7.32 | 66% |  | 
14 | 140 nM | Active | 9000 nM | COc1cc(O)cc(CCc2ccc(OC)c(O)c2)c1 | 31.33 | 66.5% |  | 
15 | 1280 nM | Active |  | COc1cccc(CCc2cc(O)cc(OC)c2)c1 | 3.3 | 58.6% |  | 
16 | 410 nM |  |  | COc1cc(O)c2c(c1)CCc1cc(O)ccc1-2 [LUSIANTHRIDIN] |  |  |  | 
17 |  | Active | 10900 nM | COC1=CC(=O)C2=C(CCc3cc(O)ccc32)C1=O [EPHEMERANTHOQUINONE] |  |  |  | 
18 | 180 nM |  | 10300 nM | CN(C)CCCN1c2ccccc2Sc2ccc(Cl)cc21 [CHLORPROMAZINE] | 23.5 | 81.8% |  | 
19 | 1490 nM | Active | 36600 nM | Oc1cc(O)cc(CCc2ccccc2)c1 [DIHYDROPINOSYLVIN] | 2.84 | 83.3% |  | 
20 | 850 nM | Active |  | Oc1cc(O)cc(CCc2ccc(O)c(O)c2)c1 | 4.94 | 53.6% |  | 
21 |  | Active | 3200 nM | COC1=CC(=O)CC12CCc1cccc(O)c1C2=O (stereo not given) [NIDEMONE] |  |  |  | 
22 | 260 nM | Active | 7000 nM | COc1cc(O)cc(CCc2ccc(O)c(OC)c2)c1 [GIGANTOL] | 16.26 | 81.3% | inactive | inactive
